Compound activity: PubChem BioAssay, several laboratories
Shown are actives, neighbours in structure and some others; about 1.9% of the full set was active somewhere.
p-CIP stab down: p/CIP-EGFP fusion destabilizers, primary screen, fluorescence, F442A cells | AID 1984, 2009 | 16 h | decrease of EGFP signal, % at 10 µM | hit rate 0.01% among 290,000;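 active means EGFP signal decrease of at least 30% at 10 µM or well 3 SD below plate mean, unless failing retest; inactive means the rest, including hits failing retest or dose response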
core dimer inh: inhibitors of HCV core protein dimerization, primary screen, biochemical, TR-FRET, high-throughput; AID 1899, 2009; inhibition, % at 5 µM; TR-FRET GST/Flag-core106 dimerization, 1536-well; hit rate 0.33% among 300,000;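 active means inhibition above the mean of all tested compounds plus 3 SD, set per screening campaign, cut at about 45% in these data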
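System: GST/Flag-tagged HCV core106 proteins. Incubation: compound-protein-antibody incubation 4 h at 22.5 °C. Technique: HTRF with 340 nm excitation, 617/671 nm emission. Medium: KF-containing HEPES buffer, pH 7.45, DTT, CHAPS, BSA. Read-out: inhibition (%) from 671 over 617 nm ratio. Also added: Eu(K)-anti-GST 90 ng/mL plus XL665-anti-Flag 1 µg/mL.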
FID counter: compounds displacing fluorescent DNA intercalator, primary screen, artefact control for HCV NS3 helicase inhibitor project, biochemical, FID fluorescence; DNA fluorescent intercalator displacement; inhibition, % at 7.9 µM; hit rate 0.17% among 290,000; in the data active means inhibition above about 37%;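 further: 0% = vehicle and 100% = reference compound; higher means more ethidium bromide displaced from hairpin DNA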
GPR7 antagonist: GPR7 receptor antagonists, primary screen, cell-based, fluorescence, single concentration | GPR7-expressing cells, fluorescence antagonist assay | inhibition, % at 4.4 µM | Neuropeptides B/W receptor type 1 (Homo sapiens), P48145 | hit rate 1.1% among 290,000; in the data active means inhibition above about 16%, passing the limit was not always enough;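 further: cells stimulated with the agonist NPW; 0% = agonist with vehicle and 100% = vehicle without agonist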
Target sequence (P48145 whole entry, looked up): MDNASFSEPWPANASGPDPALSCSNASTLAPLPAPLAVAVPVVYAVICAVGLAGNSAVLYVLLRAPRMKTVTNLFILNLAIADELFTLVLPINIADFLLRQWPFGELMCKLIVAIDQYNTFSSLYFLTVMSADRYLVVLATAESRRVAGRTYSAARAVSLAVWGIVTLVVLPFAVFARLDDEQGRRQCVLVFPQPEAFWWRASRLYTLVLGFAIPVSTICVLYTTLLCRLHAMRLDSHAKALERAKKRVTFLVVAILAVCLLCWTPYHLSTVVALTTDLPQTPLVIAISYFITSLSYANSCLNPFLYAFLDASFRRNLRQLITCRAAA
NS3 helicase inh: inhibitors of HCV NS3 helicase, primary screen, biochemical, Cy5 molecular beacon fluorescence. Hepatitis C virus NS3 helicase. NS3 helicase DNA unwinding. inhibition, % at 10.9 µM. hit rate 0.56% among 290,000;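 active means inhibition above the mean of all tested compounds plus 3 SD, set per campaign, cut at about 35% in these data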;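 further: 0% = DMSO wells and 100% = thioflavine S control wells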
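System: HCV NS3 helicase fragment; control set: DMSO and thioflavine S; technique: Cy5 fluorescence at 0 and 60 min, beacon hairpin quenching; reagent: beacon DNA duplex substrate plus ATP; replicates: singlicate; schedule: 1 h reaction at 25 °C, ATP-initiated; medium: MOPS buffer pH 6.5 with MgCl2, DTT, Tween20, BSA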
* hit, by the source's call; x = not tested or not shown.

SMILES	p-CIP stab down	core dimer inh	FID counter	GPR7 antagonist	NS3 helicase inh
O=S(=O)(c1ccc(F)cc1F)N1CCCN(c2ccc(C(F)(F)F)cn2)CC1	-11	0	-19	-6	-11
O=C(NNC(=O)c1ccccc1F)c1cccc(-n2cccc2)c1	x	53*	x	x	x
O=C(c1cc(Cl)ccc1O)N1CCN(S(=O)(=O)c2cccs2)CC1	x	0	x	x	x
Cc1ccccc1OCC(O)Cn1c(=N)n(Cc2ccccc2)c2ccccc21 (configuration not stated)	-16	-3	30	35*	-72
Cn1c2ccccc2c2cc([N+](=O)[O-])ccc21	3	2	7	-8	-1
CCN(CC)CCCNc1nc(-c2ccccc2)nc2ccccc12	5	-3	57*	4	24
COc1ccc(C(=O)C2CCCN(Cc3cccn3-c3ccccn3)C2)c(OC)c1 (configuration not stated)	-12	2	21	14	-15
CCOC(=O)c1sc(NC(=O)CN2CCN(c3ccccc3)CC2)nc1C	0	8	-21	-6	-14
O=C(Nc1ccc2nc(-c3ccco3)c(-c3ccco3)nc2c1)N1CCCCCC1	-2	75*	-18	-8	49*
C[n+]1c(-c2ccccc2)sc([S-])c1-c1ccccc1	x	0	x	x	x
CCOc1cc(CNC(C)(C)C)ccc1OCC(=O)Nc1cccc(C(F)(F)F)c1	-10	-5	38*	5	-47
Cc1ccn2cc(-c3ccc4c(c3)NC(=O)CO4)nc2c1	-9	-14	4	17*	-7
C#CCOCCOCCOCCNc1nc(N2CCN(C(=O)[C@H]([C@@H](C)CC)n3cc(CCCN=C(N)N)nn3)CC2)nc(N2CCN(C(=O)[C@H]([C@@H](C)CC)n3cc(CCCN=C(N)N)nn3)CC2)n1	0	x	43*	-1	-81
C#CCOCCOCCOCCNc1nc(N2CCN(C(=O)[C@H](CCCCN)n3cc([C@@H](N)CO)nn3)CC2)nc(N2CCN(C(=O)[C@H](Cc3cc4ccccc4[nH]3)n3cc([C@@H](N)CC(C)C)nn3)CC2)n1	-21	-20	49*	2	-64
CCOC(=O)c1ccc(NC(=O)COc2ccc(CNCCO)cc2OCC)cc1	3	-3	20	20	-15
CN(Cc1ccccc1F)C(=O)c1sccc1-c1ccccc1	-17	-12	-41	4	-3
O=C(Cc1cccs1)Nc1nnc(Cc2ccccc2)s1	3	83*	-17	-2	12
CCN(CC)CCN(C(=O)c1cc2ccccc2cc1OC)c1nc2ccc(OC)cc2s1	-19	-6	44*	3	-90
N#CC1=C(N)OC2=C(C(=O)CC(c3ccco3)C2)C1c1ccc(OCc2c(F)cccc2Cl)cc1 (configuration not stated)	-7	36	-34	13	30
CC(/C=N/NC(=O)CSc1n[nH]c(=O)[nH]c1=O)=C\c1ccccc1	2	-3	-11	-15	8
COCCn1c(C)cc(C(=O)COC(=O)c2ccc(NC(=O)CC#N)cc2)c1C	-5	68*	-41	8	6
Nc1ccc(-c2nc3ncccc3o2)cc1	24	-5	-1	2	5
COc1ccnc(Oc2ccc(F)cc2)c1C(=O)N/C=N/OCc1ccccc1	-9	2	-31	9	0
C[C@H]1c2cccc(O)c2C(O)=C2C(=O)C3(O)C(O)=C(C(N)=O)C(=O)[C@@H](N(C)C)[C@@H]3[C@@H](O)[C@@H]21 (some centres not stated)	x	-1	x	x	x
COc1ccc(C2=NN(c3nc(-c4ccccc4)c(CC(=O)O)s3)C(c3ccco3)C2)cc1 (configuration not stated)	-9	87*	-26	4	30
SMILES	p-CIP stab down	core dimer inh	FID counter	GPR7 antagonist	NS3 helicase inh
Cc1cc(=O)[nH]c(Nc2ccc(N(C)C)cc2)n1	6	-16	-2	-8	-1
COc1ccc(CCNc2ncnc3c2oc2ccccc23)cc1OC	-12	-2	-25	37*	-15
CCN1C(=O)C2(C(C#N)=C(N)Oc3c2c(C)nn3-c2ccccc2)c2ccccc21 (configuration not stated)	-13	-1	-20	-5	15
COC(=O)c1sc2nc(-c3ccco3)ccc2c1N	0	20	-9	8	34
COc1ccc(Br)cc1/C=c1\sc2nc(-c3ccco3)nn2c1=O	-8	57*	x	x	x
CSCCC(NC(=O)COc1ccccc1)C(=O)N1CCN(c2ccccc2O)CC1 (configuration not stated)	x	3	x	x	x
C#CCOCCOCCOCCNc1nc(N2CCN(C(=O)[C@H]([C@@H](C)CC)n3cc([C@@H](N)Cc4ccc(O)cc4)nn3)CC2)nc(N2CCN(C(=O)[C@H]([C@@H](C)CC)n3cc([C@@H](N)CC(C)C)nn3)CC2)n1	2	-2	47*	1	-62
CCC/C(=N/NC(=O)c1ccccc1Cl)c1ccccc1	1	-5	-3	-7	1
C#CCOCCOCCOCCNc1nc(N2CCN(C(=O)[C@H]([C@@H](C)CC)n3cc([C@@H](N)CO)nn3)CC2)nc(N2CCN(C(=O)[C@H](Cc3ccc(O)cc3)n3cc([C@@H](N)CC(C)C)nn3)CC2)n1	-7	4	41*	0	-65
CCCC(c1nnnn1Cc1cccs1)N1CCN(C2CCCC2)CC1 (configuration not stated)	-8	2	4	17	-2
